Source: ChEMBL document CHEMBL4396885, “Thioether-based 2-aminobenzamide derivatives: Novel HDAC inhibitors with potent in vitro and in vivo antitumor activity” (Eur J Med Chem, 2019)

Assays:
[1] = system: HeLa; assay: Antiproliferative activity against human HeLa cells assessed as growth inhibition at 8 uM after 72 hrs by CCK-8 assay relative to control; assay type: functional; conditions: read-out: GI
[2] = system: HCT-116; assay: Antiproliferative activity against human HCT116 cells assessed as growth inhibition at 2 uM after 72 hrs by CCK-8 assay relative to control; assay type: functional; conditions: HCT-116, 72 h, read-out: GI
[3] = system: A-375; assay: Antiproliferative activity against human A375 cells assessed as decrease in cell viability after 72 hrs by CCK-8 assay; assay type: functional, cell-based; conditions: A-375, 72 h
In short: (§1)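 Cells grown to 70–85% confluence (A375, A549, HCT116 in RPMI1640; HeLa, SMMC7721 in DMEM; 10% FBS, 37 °C, 5% CO2), seeded 4000/well, dosed after 12 h across a concentration range, incubated 72 h, then CCK-8 for 1 h; absorbance at 450 nm. IC50 as mean ± SD of three separate experiments.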

[4] = system: SMMC-7721; assay: Antiproliferative activity against human SMMC7721 cells assessed as growth inhibition at 2 uM after 72 hrs by CCK-8 assay relative to control; assay type: functional; conditions: SMMC-7721, 72 h, read-out: GI
[5] = system: HeLa; assay: Antiproliferative activity against human HeLa cells assessed as growth inhibition at 2 uM after 72 hrs by CCK-8 assay relative to control; assay type: functional; conditions: read-out: GI
[6] = system: SMMC-7721; assay: Antiproliferative activity against human SMMC7721 cells assessed as growth inhibition at 8 uM after 72 hrs by CCK-8 assay relative to control; assay type: functional; conditions: SMMC-7721, 72 h, read-out: GI
[7] = system: HCT-116; assay: Antiproliferative activity against human HCT116 cells assessed as growth inhibition at 8 uM after 72 hrs by CCK-8 assay relative to control; assay type: functional; conditions: HCT-116, 72 h, read-out: GI
[8] = system: A549; assay: Antiproliferative activity against human A549 cells assessed as decrease in cell viability after 72 hrs by CCK-8 assay; assay type: functional, cell-based; conditions: A549, 72 h; in short: as §1
[9] = system: A-375; assay: Antiproliferative activity against human A375 cells assessed as growth inhibition at 2 uM after 72 hrs by CCK-8 assay relative to control; assay type: functional; conditions: A-375, 72 h, read-out: GI
[10] = system: A549; assay: Antiproliferative activity against human A549 cells assessed as growth inhibition at 2 uM after 72 hrs by CCK-8 assay relative to control; assay type: functional; conditions: A549, 72 h, read-out: GI
[11] = system: A549; assay: Antiproliferative activity against human A549 cells assessed as growth inhibition at 8 uM after 72 hrs by CCK-8 assay relative to control; assay type: functional; conditions: A549, 72 h, read-out: GI
[12] = system: A-375; assay: Antiproliferative activity against human A375 cells assessed as growth inhibition at 8 uM after 72 hrs by CCK-8 assay relative to control; assay type: functional; conditions: A-375, 72 h, read-out: GI
[13] = system: HCT-116; assay: Antiproliferative activity against human HCT116 cells assessed as decrease in cell viability after 72 hrs by CCK-8 assay; assay type: functional, cell-based; conditions: HCT-116, 72 h; in short: as §1
[14] = system: HeLa; assay: Antiproliferative activity against human HeLa cells assessed as decrease in cell viability after 72 hrs by CCK-8 assay; assay type: functional, cell-based; in short: as §1
[15] = system: SMMC-7721; assay: Antiproliferative activity against human SMMC7721 cells assessed as decrease in cell viability after 72 hrs by CCK-8 assay; assay type: functional, cell-based; conditions: SMMC-7721, 72 h; in short: as §1

| SMILES | IC50 [3] [µM] | IC50 [8] [µM] | IC50 [13] [µM] | IC50 [14] [µM] | IC50 [15] [µM] | inhibition of growth at 8 µM [1] [%] | inhibition of growth at 2 µM [2] [%] | inhibition of growth at 2 µM [4] [%] | inhibition of growth at 2 µM [5] [%] | inhibition of growth at 8 µM [6] [%] | inhibition of growth at 8 µM [7] [%] | inhibition of growth at 2 µM [9] [%] | inhibition of growth at 2 µM [10] [%] | inhibition of growth at 8 µM [11] [%] | inhibition of growth at 8 µM [12] [%] |
| --- | --- | --- | --- | --- | --- | --- | --- | --- | --- | --- | --- | --- | --- | --- | --- |
| COc1ccc(SCc2ccc(/C=C/C(=O)Nc3ccccc3N)cc2)cc1OC |  |  |  |  |  | 21.9 | 12.9 | 14.3 | 10.1 | 44.6 | 49.5 | 46 | 65.5 | 80.6 | 46.4 |
| Cc1cc(C)cc(SCc2ccc(/C=C/C(=O)Nc3ccccc3N)cc2)c1 |  |  |  |  |  | 3.39 | 7.98 | 8.61 | 11.7 | 7.13 | 4.2 | 8.78 | 46.1 | 47.3 | 2.49 |
| Nc1ccccc1NC(=O)/C=C/c1ccc(CSc2ccc(C(F)(F)F)cn2)cc1 |  |  |  |  |  | 6.82 | 4.42 | 12.1 | 6.07 | 20.1 | 14.9 | 10.3 | 51.7 | 56.5 | 3.96 |
| Cc1ccc(SCc2ccc(/C=C/C(=O)Nc3ccccc3N)cc2)cc1 |  |  |  |  |  | 21.7 | 6.23 | 22 | 25.4 | 22.1 | 4.93 | 22.9 | 43.4 | 48.2 | 31.2 |
| CC(C)(C)c1ccc(SCc2ccc(C(=O)Nc3ccccc3N)cc2)cc1 |  |  |  |  |  | 40.2 | 4.81 | 23.6 | 9.73 | 46.1 | 60.5 | 2.13 | 38.6 | 67 | 33.1 |
| Nc1ccccc1NC(=O)c1ccc(CSc2ccc(Br)cc2)cc1 |  |  |  |  |  | 38.2 | 9.96 | 10 | 18.8 | 25.3 | 67.7 | 4.35 | 33.2 | 45.6 | 6.17 |
| Nc1ccccc1NC(=O)c1ccc(CSc2ccc(C(F)(F)F)cn2)cc1 |  |  |  |  |  | 16.5 | 1.2 | 12.4 | 11.5 | 7.57 | 25.8 | 4.3 | 37.1 | 38.9 | 5.34 |
| Nc1ccccc1NC(=O)/C=C/c1ccc(CSc2ccc(Cl)cc2)cc1 |  |  |  |  |  | 17.3 | 5.62 | 15.2 | 1.94 | 16.4 | 3.27 | 13.4 | 55.2 | 59.6 | 48.2 |
| Nc1ccccc1NC(=O)/C=C/c1ccc(CSc2cccc(F)c2)cc1 |  |  |  |  |  | 18.6 | 7.95 | 8.56 | 2.25 | 8.25 | 3.22 | 6.75 | 50.7 | 56.6 | 9.08 |

Further lines, with some results ahead:

| IC50 [3] [µM] | IC50 [8] [µM] | IC50 [13] [µM] | IC50 [14] [µM] | IC50 [15] [µM] | SMILES | inhibition of growth at 8 µM [1] [%] | inhibition of growth at 2 µM [2] [%] | inhibition of growth at 2 µM [4] [%] | inhibition of growth at 2 µM [5] [%] | inhibition of growth at 8 µM [6] [%] | inhibition of growth at 8 µM [7] [%] | inhibition of growth at 2 µM [9] [%] | inhibition of growth at 2 µM [10] [%] | inhibition of growth at 8 µM [11] [%] | inhibition of growth at 8 µM [12] [%] |
| --- | --- | --- | --- | --- | --- | --- | --- | --- | --- | --- | --- | --- | --- | --- | --- |
| 3.67 | 1.19 |  |  |  | Nc1ccccc1NC(=O)/C=C/c1ccc(CSc2ccc(F)cc2)cc1 | 10.4 | 14.1 | 18.3 | 7.09 | 15.4 | 20.2 | 28.8 | 51.2 | 59.1 | 24.6 |
|  | 1.3 |  |  |  | CCc1ccc(SCc2ccc(/C=C/C(=O)Nc3ccccc3N)cc2)cc1 | 20.9 | 3.29 | 13.2 | 3.96 | 19.5 | 2.68 | 5.27 | 60.7 | 68.6 | 58.4 |
| 1.55 | 0.64 |  |  |  | CC(C)(C)c1ccc(SCc2ccc(/C=C/C(=O)Nc3ccccc3N)cc2)cc1 | 9.8 | 6.66 | 18.3 | 17.5 | 23.6 | 39 | 38.4 | 71.5 | 79.8 | 35.5 |
| 2.86 | 3.25 | 2.81 | 6.43 | 4.88 | Nc1ccccc1NC(=O)c1ccc(CSCCc2ccccc2)cc1 | 74.8 | 30.5 | 28.1 | 27.7 | 77.9 | 81.3 | 21.8 | 44.9 | 84.1 | 69.9 |
| 3.9 |  | 2.87 | 3.24 | 3.28 | Nc1ccccc1NC(=O)c1ccc(CSc2cccc(F)c2)cc1 | 78.4 | 5.5 | 18.6 | 22.5 | 83 | 81.3 | 37.7 | 46.9 | 72.7 | 76.2 |
| 15.7 | 1.15 |  |  | 10.9 | Nc1ccccc1NC(=O)/C=C/c1ccc(CSCCc2ccccc2)cc1 | 3.57 | 18 | 14.7 | 0.19 | 15.8 | 10.6 | 41.9 | 45.7 | 50.3 | 37.4 |
| 3.61 |  | 2.78 | 6.68 | 4.49 | COC(=O)c1ccccc1SCc1ccc(C(=O)Nc2ccccc2N)cc1 | 55.5 | 21.8 | 18 | 29.8 | 62.5 | 92 | 35.1 | 44.7 | 46.1 | 70.1 |
|  | 0.83 |  |  |  | Nc1ccccc1NC(=O)/C=C/c1ccc(CSc2cccc3ccccc23)cc1 | 22.1 | 11 | 3.7 | 20.6 | 18.3 | 35.2 | 1.55 | 59.3 | 71.2 | 36 |
|  |  | 4.01 | 5.01 | 5.77 | Nc1ccccc1NC(=O)c1ccc(CSc2ccc(F)cc2)cc1 | 79.3 | 13.5 | 6.58 | 27.9 | 81.9 | 90.6 | 19.4 | 43.4 | 44.5 | 54.3 |
|  |  | 3.75 | 12.7 |  | Nc1ccccc1NC(=O)c1ccc(CSc2ccc(Cl)cc2)cc1 | 51.4 | 17.5 | 2.93 | 19.2 | 16.5 | 76.6 | 25.2 | 47.3 | 50.4 | 48.6 |
